An excerpt weighted towards active compounds, which were near 12% of everything screened.
ABCB1 block – ABCB1 efflux pump inhibitors, primary screen, cell-based, multiplex, flow cytometry, ABCG2 counter-screen. ATP-dependent translocase ABCB1 (Homo sapiens), P08183. AID 1326, 2008. actives 0.067% (n = 190,000). inhibition, % at 6.6 µM. CCRF-Adr cells, JC-1 efflux; in the data active = inhibition above about 40%;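 also: higher value means more JC-1 retained so stronger ABCB1 efflux block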
RAM network inh – inhibitors of the yeast RAM network, primary screen, dse1pr::URA3 reporter, 5-FOA selection. S. cerevisiae dse1pr::URA3 reporter, 5-FOA growth OD615, 2 d; analog-sensitive cbk1-as2 kinase mutant strain. inhibition, % at 50 µM. actives 1.8% (n = 190,000). AID 868, 2007;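 active = inhibition above a set limit, 3 SD over mean compound inhibition, cut at about 8.4% in these data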;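 also: inhibition rescues growth on 5-FOA so higher OD means more RAM inhibition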
ABCG2 block – ABCG2 efflux pump inhibitors, primary screen, multiplex with ABCB1, IgMXP3 cells, flow cytometry; actives 0.1% (n = 190,000); inhibition, % at 6.6 µM; AID 1325, 2008; Broad substrate specificity ATP-binding cassette transporter ABCG2 (Homo sapiens), Q9UNQ0; JC-1 efflux;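 active = inhibition above 80%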
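Read-out basis: Efflux inhibition in percent versus controls | Test system: ABCG2 IgMXP3 and barcoded ABCB1 CCRF-Adr cell mix | Quantity: 3 million cells/mL in well | Schedule: 10 min at 25 °C | Control set: Nicardipine as high control, DMSO as low control | Reagent: JC-1 as fluorescent efflux pump substrate | Signal: Flow cytometry of retained JC-1 fluorescence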
L major viab – Leishmania major promastigote growth inhibition, primary screen | actives 9% (n = 200,000) | Leishmania major promastigotes, resazurin fluorescence viability | AID 1063, 2008 | inhibition, % at 10 µM; in the data active = inhibition above about 50%;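 also: promastigotes grown with compound for 44 hours at 28 °C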
WT yeast gro inh – growth inhibition of WT strain, primary screen, mitochondrial fusion inhibitor project, WT and mutant strains, chemical genetic. mitochondrial fusion phenotypic screen. inhibition, % at 10 µM. actives 2.1% (n = 190,000). AID 1362, 2008; in the data active = inhibition above about 58%; tested in S. cerevisiae
Large screens that a line does not name were inactive.

COC(=O)C1CCN(C(=O)CCC2CCCCC2)CC1	none
CCOc1ccc(CN2CCN(C3CCSCC3)CC2CCO)cc1 (centres undefined)	L major viab 73.2
CCSc1nc(C2CC2)cc(-c2ccco2)c1C#N	RAM network inh 10
O=C(CC(Nc1ccc(F)cc1)c1ccccc1)c1ccccc1 (centres undefined)	WT yeast gro inh 78
Cc1ccc(SCc2nc(N)nc(Nc3ccccc3C)n2)c(C)c1	L major viab 60
O=C(CSc1nc2ccc(Cl)cc2[nH]1)Nc1ccc2c(c1)CCC2	none
OC(Cn1ccnc1)c1ccc(Cl)cc1Cl (centres undefined)	none
CN1CCCN(C(=O)c2ccc(Cl)c(S(=O)(=O)N(C)c3ccccc3)c2)CC1	L major viab 72
CCc1ccc(-c2nc(CN3CCC(C(=O)NCCN(CC)c4ccccc4)CC3)c(C)o2)cc1	L major viab 65, WT yeast gro inh 71
COc1ccc(C2C(C#N)=C(N)N(c3cccnc3)C3=C2C(=O)CCC3)cc1Cn1cc([N+](=O)[O-])cn1 (centres undefined)	L major viab 89
CCOC(=O)N1CCC(N2C(=O)c3ccccc3C2Nc2cc(Cl)c(OC)cc2OC)CC1 (centres undefined)	L major viab 97
O=C(NCCN1CCN(C(=O)c2cccs2)CC1)C(=O)Nc1ccc(Br)cc1	L major viab 73.4 (no result: WT yeast gro inh)
Cc1ccc(Cl)cc1N1CCN(C(c2ccc(C#N)cc2)c2nnnn2C2CCCC2)CC1 (centres undefined)	L major viab 71
COc1ccc(-c2cc(C(F)(F)F)nc(N3CCN(C)CC3)n2)cc1OC	L major viab 84.8
COc1ccc(OCC(=O)NCCCN2CCOCC2)cc1	none
CC1CN(CC(O)COC2CCC(C(C)(C)C)CC2)CC(C)O1 (centres undefined)	L major viab 90
Cc1nnc2n(c1=O)N=C(c1ccc(Cl)cc1)CS2	L major viab 80 (no result: ABCB1 block)
N/C(=N\OCc1ccc([N+](=O)[O-])cc1)c1ccncc1	none
CCOC(=O)c1c(C)[nH]c(C)c1C(=O)CSc1nc2ccccc2c(=O)n1-c1ccc(F)cc1	none
O=C(CN(c1ccccn1)S(=O)(=O)c1ccccc1)N/N=C/c1cccc([N+](=O)[O-])c1	none
CC1CCc2c(nc3ncnn3c2N2CCN(c3ccccc3)CC2)C1 (centres undefined)	L major viab 52
CN(C1=C(N2CCOCC2)C(=O)c2ccccc2C1=O)c1ccccc1	L major viab 59
CCOc1ccc(CNC(=O)CCS(=O)(=O)Cc2cccc(Cl)c2)cc1OC	none
CN1CCN(CCC(=O)Nc2ccc(OCc3ccccc3)cc2)CC1	L major viab 82
CSc1cnc2c(N)nc(N(C)C)nc2n1	L major viab 58
COc1ccccc1NC(=O)c1ccc2c(c1)nnn2C	none
CSc1ncccc1C(=O)OCC(=O)NC(C)C	none
COc1ccc(-n2ncc3c(NCCN4CCOCC4)ncnc32)cc1	L major viab 92
O=C1CN2NC(=S)N(c3ccccc3)C2=CN1c1ccc(Cl)cc1	none
CN(C)CCC(=O)c1ccc(Cl)cc1	L major viab 99.8
CCOC(=O)CNC(c1ccccc1)c1cc(Br)ccc1NC(=O)CCN1CCOCC1 (centres undefined)	L major viab 98.2
Cc1cc(=O)oc2cc(OCC3CC(c4ccc(Cl)cc4)=NO3)ccc12 (centres undefined)	WT yeast gro inh 65 (no result: ABCB1 block, ABCG2 block)
COc1cc(C(=O)NCc2nnc(SCC(=O)N3CCCc4ccccc43)o2)cc(OC)c1OC	none
Cc1c(NC(=O)c2cccnc2C(=O)O)cccc1C(=O)O	none
Cc1cc(C)cc(NC(=O)c2c(C)nc3ccccn23)c1	none
C=CCn1c(SCC(=O)NC)nc2sc3c(c2c1=O)CCC3	none
Cc1[nH]nc2c1C(c1ccc(-c3ccc(Cl)cc3)o1)C(C#N)=C(N)O2 (centres undefined)	L major viab 100
CC1=C2C3OC(=O)C(C)[C@@H]3CC[C@](C)(O)C2C2C3C4C5(C12)[C@H]1OC(=O)[C@@H](C)C1CC[C@]4(C)O[C@]5(C)[C@@H]3O (some centres undefined)	none
CCc1nnc(NC(=O)c2ccc(S(=O)(=O)N(CCOC)CCOC)cc2)o1	none
COc1ccc2nc(SCC(=O)NC3CCCc4ccccc43)[nH]c2c1 (centres undefined)	L major viab 75
O=C(O)c1cccc(S(=O)(=O)Nc2ccccc2-c2ccccc2)c1	none
C=CCNC(=O)CSCc1ccc(Br)cc1	none
COc1ccc(NC(=O)CSc2ccccc2)c([N+](=O)[O-])c1	none
CN(C)S(=O)(=O)c1cccc(C(=O)NCC2CCCO2)c1 (centres undefined)	WT yeast gro inh 97
CN=c1scc(-c2ccccc2F)n1/N=C/c1ccc(O)c(O)c1O	none
COc1cccc(C(=O)C2CCCN(Cc3cn(CC(N)=O)c4ccccc34)C2)c1 (centres undefined)	none
CC1CCC(C(C)C)C(OC(=O)COC(=O)c2ccc(N)cc2)C1 (centres undefined)	none
COc1ccc(-c2c(C)c3ccc(OCC(C)=O)cc3oc2=O)cc1	none
CN1CCN(C(=S)c2cn(Cc3ccccc3F)c3ccccc23)CC1	none
Cc1cccc(C)c1-n1nnnc1SCSc1nnnn1-c1c(C)cccc1C	none
CC(=O)Nc1ccc(NC(=O)Cn2c(=O)n(-c3ccc(C)cc3)c(=O)c3oc4ccccc4c32)cc1	none
COc1ccc(-c2cc3ccccc3oc2=O)cc1NC(=O)c1ccc([N+](=O)[O-])o1	L major viab 85.1
CCN(Cc1ccccc1)S(=O)(=O)c1cc(C(=O)NCC2CCCCC2)ccc1OC	L major viab 98
CC(C)c1nnc(NC(=O)CSc2nnc(NC(=O)c3c(F)cccc3F)s2)s1	RAM network inh 10
CCCOc1ccc(Cn2cnc3ccccc32)cc1	L major viab 88
Cc1cnc(C(=O)Oc2c(C)ccc(C)c2C)cn1	none
O=C(C/C=N/OCc1c(Cl)cccc1Cl)c1ccc(Cl)cc1	none
COc1ccc(C(=O)NN(C)c2nc(-c3ccccc3)nnc2C(F)(F)F)cc1	WT yeast gro inh 64.1
N#Cc1ccccc1NC(=O)CSc1nnc(-c2ccc(F)cc2)n1-c1ccccc1	none
CCN(CC)S(=O)(=O)c1ccc(Oc2ccccc2)cc1	L major viab 99.4 (no result: WT yeast gro inh)
Cc1onc(-c2ccccc2)c1C(=O)Nc1sc2c(c1C(N)=O)CCC2	none
CCOC(=O)C1CCCN(c2ncnc3c2[nH]c2cccc(OC)c23)C1 (centres undefined)	L major viab 75.9
Cc1cc(OCC(=O)NCCCN2CCOCC2)cc(C)c1Cl	L major viab 71.0 (no result: ABCB1 block, RAM network inh, ABCG2 block, WT yeast gro inh)
COc1ccc(/C=C/c2nnc(NC(=O)CSc3ccc(Cl)cc3)s2)cc1	none
O=C(CCC1CCCN(C(=O)CCN2CCCCC2=O)C1)NCc1ccccc1F (centres undefined)	none

Assay outcomes: PubChem, several laboratories
